Results taken from ChEMBL document CHEMBL1641520, “Design, synthesis, and biological evaluation of novel water-soluble N-mustards as potential anticancer agents” (Bioorg Med Chem, 2011).
Activity calls are given as the source filed them. The calls are words filed in the database; no cut-off is given here.

How the values were obtained:
CCRF-CEM [1] = experiment: Cytotoxicity against human CCRF-CEM cells after 72 hrs by XTT assay; format: functional, cell-based
How it was run: (§1)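 CCRF-CEM leukemia cells and their taxol- or vinblastine-resistant sublines given compound for 72 h. XTT read-out: after phenazine methosulfate–XTT, 6 h at 37 °C, absorbance at 450 and 630 nm. IC50 from median-effect analysis of dose-effect data at six or seven concentrations.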

CCRF-CEM [2] = experiment: Cytotoxicity against taxol-resistant human CCRF-CEM cells after 72 hrs by XTT assay; format: functional, cell-based; how it was run: as §1
CCRF-CEM [3] = experiment: Cytotoxicity against vinblastine-resistant human CCRF-CEM cells after 72 hrs by XTT assay; format: functional, cell-based; how it was run: as §1
CCRF-CEM [4] = experiment: Selectivity ratio of IC50 for taxol-resistant human CCRF-CEM cells to IC50 for human CCRF-CEM cells; format: functional
CCRF-CEM [5] = experiment: Selectivity ratio of IC50 for vinblastine-resistant human CCRF-CEM cells to IC50 for human CCRF-CEM cells; format: functional
[6] = Cytotoxicity against human H1299 cells after 72 hrs by alamar blue assay; format: functional, cell-based; settings: NCI-H1299, 72 h
How it was run: (§2)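 H1299, PC3, CL1-0, CL1-5 and MCF-7 cells exposed to compound for 72 h. Alamar blue added, then 6 h at 37 °C; absorbance at 570 and 600 nm. IC50 from median-effect analysis of dose-effect data at six or seven concentrations.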

[7] = Cytotoxicity against human CL1-5 cells after 72 hrs by alamar blue assay; format: functional, cell-based; settings: CL1-5, 72 h; how it was run: as §2
PC-3 [8] = experiment: Cytotoxicity against human PC3 cells after 72 hrs by alamar blue assay; format: functional, cell-based; settings: PC-3, 72 h; how it was run: as §2
HCT-116 [9] = experiment: Cytotoxicity against human HCT116 cells after 72 hrs by SRB assay; format: functional, cell-based; settings: HCT-116, 72 h
How it was run: (§3)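 MX-1 breast and HCT-116 colon carcinoma cells exposed to compound for 72 h; growth measured by sulforhodamine B assay. IC50 from median-effect analysis of dose-effect data at six or seven concentrations.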

MX1 [10] = experiment: Cytotoxicity against human MX1 cells after 72 hrs by SRB assay; format: functional, cell-based; settings: MX1, 72 h; how it was run: as §3
MCF7 = experiment: Cytotoxicity against human MCF7 cells after 72 hrs by alamar blue assay; format: functional, cell-based; settings: MCF7, 72 h; how it was run: as §2
MX1 [11] = experiment: Anticancer activity against human MX1 cells xenografted in athymic mouse assessed as complete tumor remission at 30 mg/kg, iv Q2D for 5 days measured after 70 days of tumor implantation; format: functional, organism-based; parameters: dose 30 mg/kg
How it was run: (§4)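 Athymic nu/nu nude mice (male, ≥6 weeks, 20–24 g) carrying human tumor xenografts; dosing iv via tail vein, Q2D, in vehicle of DMSO/Tween 80/saline (50:40:160 µL). Dose level is the maximal tolerated dose determined beforehand. Tumor volume by caliper (length × width × height or width). Body weight taken as total minus tumor weight (1 mm³ = 1 mg). n = 4–5 mice.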

PC-3 [12] = experiment: Anticancer activity against human PC3 cells xenografted in athymic mouse assessed as tumor suppression at 30 mg/kg, iv Q2D for 4 days; format: functional; settings: PC-3, 96 h; how it was run: as §4
PC-3 [13] = experiment: Anticancer activity against human PC3 cells xenografted in athymic mouse assessed as tumor suppression at 40 mg/kg, iv Q2D for 3 days; format: functional; settings: PC-3, 72 h; how it was run: as §4
HCT-116 [14] = experiment: Anticancer activity against human HCT116 cells xenografted in athymic mouse assessed as tumor suppression at 30 mg/kg, iv Q2D for 5 days; format: functional; settings: HCT-116, 120 h; how it was run: as §4
U-87MG ATCC = experiment: Anticancer activity against human U87MG cells xenografted in athymic mouse assessed as tumor suppression at 30 mg/kg, iv Q2D for 6 days; format: functional, organism-based; parameters: dose 30 mg/kg; how it was run: as §4
Nucleic Acid = experiment: Binding affinity to Escherichia coli plasmid EGFP-N1 DNA at 1 to 10 uM after 22 hrs by alkaline agarose gel shift assay; format: nucleic-acid assay
How it was run: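 Purified pEGFP-N1 plasmid DNA (1500 ng) incubated with compound (1–20 µM) in 3 mM NaCl/1 mM sodium phosphate pH 7.4/1 mM EDTA for 2 h at 37 °C. Linearized with BamHI, ethanol-precipitated, denatured in 0.5 N NaOH-10 mM EDTA. Run on 0.8% alkaline agarose gel at 4 °C, 18 V for 22 h. Ethidium bromide stain; cross-linked double-stranded DNA scored against single-stranded DNA.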

[15] = Cell cycle arrest in human H1299 cells assessed as accumulation at sub-G1 phase at 2.5 uM after 24 hrs by propidium iodide staining-based flow cytometry; format: functional; settings: NCI-H1299
How it was run: (§5)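 H1299 non-small cell lung carcinoma cells exposed to compound for 24 h. Attached cells trypsinized, PBS-washed, fixed in ice-cold 70% ethanol for 30 min. Stained with 4 µg/ml propidium iodide in PBS with 1% Triton X-100 and 0.1 mg/ml RNase A. Analyzed by flow cytometry; phase percentages taken from DNA histograms.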

[16] = Cell cycle arrest in human H1299 cells assessed as accumulation at sub-G1 phase at 5 uM after 24 hrs by propidium iodide staining-based flow cytometry; format: functional; settings: NCI-H1299; how it was run: as §5
[17] = Cell cycle arrest in human H1299 cells assessed as accumulation at sub-G1 phase at 10 uM after 24 hrs by propidium iodide staining-based flow cytometry; format: functional; settings: NCI-H1299; how it was run: as §5
[18] = Cell cycle arrest in human H1299 cells assessed as accumulation at G1 phase at 2.5 uM after 24 hrs by propidium iodide staining-based flow cytometry; format: functional; settings: NCI-H1299; how it was run: as §5
[19] = Cell cycle arrest in human H1299 cells assessed as accumulation at G1 phase at 5 uM after 24 hrs by propidium iodide staining-based flow cytometry; format: functional; settings: NCI-H1299; how it was run: as §5
[20] = Cell cycle arrest in human H1299 cells assessed as accumulation at G1 phase at 10 uM after 24 hrs by propidium iodide staining-based flow cytometry; format: functional; settings: NCI-H1299; how it was run: as §5
[21] = Cell cycle arrest in human H1299 cells assessed as accumulation at S phase at 2.5 uM after 24 hrs by propidium iodide staining-based flow cytometry; format: functional; settings: NCI-H1299; how it was run: as §5
[22] = Cell cycle arrest in human H1299 cells assessed as accumulation at S phase at 5 uM after 24 hrs by propidium iodide staining-based flow cytometry; format: functional; settings: NCI-H1299; how it was run: as §5
[23] = Cell cycle arrest in human H1299 cells assessed as accumulation at S phase at 10 uM after 24 hrs by propidium iodide staining-based flow cytometry; format: functional; settings: NCI-H1299; how it was run: as §5
[24] = Cell cycle arrest in human H1299 cells assessed as accumulation at G2/M phase at 2.5 uM after 24 hrs by propidium iodide staining-based flow cytometry; format: functional; settings: NCI-H1299; how it was run: as §5
[25] = Cell cycle arrest in human H1299 cells assessed as accumulation at G2/M phase at 5 uM after 24 hrs by propidium iodide staining-based flow cytometry; format: functional; settings: NCI-H1299; how it was run: as §5
[26] = Cell cycle arrest in human H1299 cells assessed as accumulation at G2/M phase at 10 uM after 24 hrs by propidium iodide staining-based flow cytometry; format: functional; settings: NCI-H1299; how it was run: as §5
[27] = Mean residence time in Sprague-Dawley rat at 1 mg/kg, iv by LC-MS/MS analysis; format: ADME, organism-based; parameters: dose 1 mg/kg, route intravenous; settings: in vivo
[28] = Steady state clearance in Sprague-Dawley rat at 1 mg/kg, iv up to 24 hrs by LC-MS/MS analysis; format: ADME, organism-based; parameters: dose 1 mg/kg, route intravenous; settings: in vivo, read-out: CLss
[29] = Cytotoxicity against human CL1-0 cells after 72 hrs by alamar blue assay; format: functional, cell-based; settings: CL1-0, 72 h; how it was run: as §2

CN(C)CCNC(=O)c1cccc(NC(=O)Nc2ccc(N(CCCl)CCCl)cc2)c1.Cl
IC50 (CCRF-CEM [1]): 130 nM
IC50 (CCRF-CEM [2]): 1220 nM
IC50 (CCRF-CEM [3]): 800 nM
Ratio IC50 (CCRF-CEM [4]): 9.4
Ratio IC50 (CCRF-CEM [5]): 6.2
IC50 [6]: 10400 nM
IC50 [7]: 6080 nM
IC50 (PC-3 [8]): 1880 nM
IC50 (HCT-116 [9]): 690 nM
IC50 (MX1 [10]): 570 nM
IC50 (MCF7): 630 nM
inhibition (MX1 [11]): Active
inhibition in vivo at 30 mg/kg (PC-3 [12]): > 99%
inhibition in vivo at 40 mg/kg (PC-3 [13]): > 99%
inhibition in vivo at 30 mg/kg (HCT-116 [14]): > 95%
inhibition (U-87MG ATCC): Active
Activity (Nucleic Acid): Active
Activity [15]: 20%
Activity [16]: 19.7%
Activity [17]: 26%
Activity [18]: 2.3%
Activity [19]: 10.7%
Activity [20]: 6.5%
Activity [21]: 1.8%
Activity [22]: 8.8%
Activity [23]: 5.2%
Activity [24]: 55.9%
Activity [25]: 60.8%
Activity [26]: 62.3%
MRT [27]: 6.6 min
clearance [28]: 18 mL/min/kg
IC50 [29]: 14600 nM
